Measured values published in ChEMBL document CHEMBL1147356, “Structure and stereochemistry of pectinolides A-C, novel antimicrobial and cytotoxic 5,6-dihydro-alpha-pyrones from Hyptis pectinata” (1993).
In brackets after ≈: the same amount, converted by molar mass. Activity calls are given as the source filed them. No cut-off for these calls is given here.

What was measured:
[1] = system: Escherichia coli; assay: Antibacterial activity against Escherichia coli ATCC 8739 by agar diffusion technique; assay type: functional
[2] = system: Bacillus subtilis; assay: Antibacterial activity against Bacillus subtilis ATCC 6633 at 1 mg/ml after 24 hrs at 37 degC by agar hole-plate diffusion assay; assay type: functional; conditions: ATCC 6633, 24 h, read-out: IZ
Summary of the method: (§1)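 Agar hole-plate diffusion. Agar plates (15 ml) seeded with 1 ml overnight broth culture (10⁶ bacteria/ml); 11 mm holes filled with 100 μl of pure compound at 1 mg/ml. Streptomycin sulfate (1 mg/ml) as positive control. Duplicate per organism, 24 h at 37°. Inhibition zone diameters measured.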

[3] = system: Staphylococcus aureus; assay: Antibacterial activity against Staphylococcus aureus ATCC 6538 at 1 mg/ml after 24 hrs at 37 degC by agar hole-plate diffusion assay; assay type: functional; conditions: ATCC 6538, 24 h, read-out: IZ; summary of the method: as §1
[4] = system: Escherichia coli; assay: Antibacterial activity against Escherichia coli ATCC 8739 at < 100 ug/ml after 24 hrs at 37 degC by agar hole-plate diffusion assay; assay type: functional, organism-based
[5] = system: Pseudomonas aeruginosa; assay: Antibacterial activity against Pseudomonas aeruginosa ATCC 9027 by agar diffusion technique; assay type: functional
[6] = system: Bacillus subtilis; assay: Antibacterial activity against Bacillus subtilis ATCC 6633 after overnight incubation at 37 degC by twofold serial dilution technique; assay type: functional
Summary of the method: (§2)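 Twofold broth dilution MIC. Sample at 1 mg/ml in MeOH-H2O (1:1), 0.5 ml added to 4.5 ml nutrient broth, then doubling dilutions from 100 to 0.2 μg/ml. Each tube inoculated to 10⁶ organisms/ml final. Duplicate per organism, with solvent and streptomycin control broths.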

[7] = system: Staphylococcus aureus; assay: Antibacterial activity against Staphylococcus aureus ATCC 6538 after overnight incubation at 37 degC by twofold serial dilution technique; assay type: functional; summary of the method: as §2
[8] = system: Candida albicans; assay: Antifungal activity against Candida albicans ATCC 10231 at < 100 ug/ml after 24 hrs at 25 degC by agar hole-plate diffusion assay; assay type: functional, organism-based
[9] = system: Pseudomonas aeruginosa; assay: Antibacterial activity against Pseudomonas aeruginosa ATCC 9027 at < 100 ug/ml after 24 hrs at 37 degC by agar hole-plate diffusion assay; assay type: functional, organism-based
[10] = system: Candida albicans; assay: Antifungal activity against Candida albicans ATCC 10231 by agar diffusion technique; assay type: functional
[11] = system: ZR-75-1; assay: Cytotoxicity against human ZR-75-1 cells after 72 hrs by sulforhodamine B assay; assay type: functional; conditions: ZR-75-1, 72 h, read-out: ED50 (the source's name)
Summary of the method: (§3)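 Log-phase cells treated with five sample concentrations (20.0–0.032 μg/ml) in DMSO for 72 h at 37°, 5% CO₂, 100% humidity. Sulforhodamine B staining quantified cells per well; results given as ED50.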

[12] = system: Bacillus subtilis; assay: Antibacterial activity against Bacillus subtilis ATCC 6633 at < 100 ug/ml after 24 hrs at 37 degC by agar hole-plate diffusion assay; assay type: functional, organism-based
[13] = Cytotoxicity against human BC1 cells after 72 hrs by sulforhodamine B assay; assay type: functional; conditions: BC1, 72 h, read-out: ED50 (the source's name); summary of the method: as §3
[14] = Cytotoxicity against human LUC1 cells after 48 hrs by sulforhodamine B assay; assay type: functional; conditions: LUC1, 48 h, read-out: ED50 (the source's name)
Summary of the method: (§4)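 Log-phase cells exposed to five concentrations (20.0–0.032 μg/ml) of sample in DMSO for 48 h at 37°, 5% CO₂, 100% humidity. Cell quantity per well determined by sulforhodamine B staining; ED50 reported.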

[15] = system: P388; assay: Cytotoxicity against mouse P388 cells after 48 hrs by sulforhodamine B assay; assay type: functional; conditions: P388, 48 h, read-out: ED50 (the source's name); summary of the method: as §4
[16] = system: SK-MEL-2; assay: Cytotoxicity against human SK-MEL-2 cells after 72 hrs by sulforhodamine B assay; assay type: functional; conditions: SK-MEL-2, 72 h, read-out: ED50 (the source's name); summary of the method: as §3
[17] = system: HT-1080; assay: Cytotoxicity against human HT1080 cells after 48 hrs by sulforhodamine B assay; assay type: functional; conditions: HT-1080, 48 h, read-out: ED50 (the source's name); summary of the method: as §4
[18] = system: KB; assay: Cytotoxicity against human KB cells after 72 hrs by sulforhodamine B assay; assay type: functional; conditions: read-out: ED50 (the source's name); summary of the method: as §3
[19] = system: A-431; assay: Cytotoxicity against human A431 cells after 72 hrs by sulforhodamine B assay; assay type: functional; conditions: A-431, 72 h, read-out: ED50 (the source's name); summary of the method: as §3
[20] = system: LNCaP; assay: Cytotoxicity against human LNCAP cells after 72 hrs by sulforhodamine B assay; assay type: functional; conditions: read-out: ED50 (the source's name); summary of the method: as §3
[21] = Cytotoxicity against vinblastine-resistant human KBV1 cells after 72 hrs by sulforhodamine B assay; assay type: functional; conditions: KB-V1, 72 h, read-out: ED50 (the source's name); summary of the method: as §3
[22] = system: Staphylococcus aureus; assay: Antibacterial activity against Staphylococcus aureus ATCC 6538 at < 100 ug/ml after 24 hrs at 37 degC by agar hole-plate diffusion assay; assay type: functional, organism-based
[23] = Cytotoxicity against human Col2 cells after 72 hrs by sulforhodamine B assay; conditions: Col2, 72 h, read-out: ED50 (the source's name)

Compound	MIC [1] [µg/mL]	zone of inhibition at 1000 µg/mL [2] [mm]	zone of inhibition at 1000 µg/mL [3] [mm]	Activity [4]	MIC [5] [µg/mL]	MIC [6] [µg/mL]	MIC [7] [µg/mL]	Activity [8]	Activity [9]	MIC [10] [µg/mL]	EC50 [11] [µg/mL]	EC50 [13] [µg/mL]	EC50 [14] [µg/mL]	EC50 [15] [µg/mL]	EC50 [16] [µg/mL]	EC50 [17] [µg/mL]	EC50 [18] [µg/mL]	EC50 [19] [µg/mL]	EC50 [20] [µg/mL]	EC50 [21] [µg/mL]	other results
CCCC[C@H](OC(=O)CCl)[C@@H](OC(C)=O)[C@H](OC(C)=O)[C@@H]1OC(=O)C=C[C@@H]1OC(C)=O	300 (≈ 648 µM)	7	5	inactive	300 (≈ 648 µM)	50 (≈ 108 µM)	75 (≈ 162 µM)	inactive	inactive	200 (≈ 432 µM)	–	–	–	–	–	–	–	–	–	–	–
CCCC[C@@H](/C=C\[C@@H]1OC(=O)C[C@@H](OC)[C@@H]1O)OC(C)=O	> 500	–	–	inactive	> 500	> 100	> 100	inactive	inactive	> 500	> 20	> 20	> 20	> 5	> 20	> 20	> 20	> 20	> 20	> 20	Activity [12]: inactive
CC(=O)O[C@@H](C)[C@@H](/C=C/[C@@H]1O[C@@H]1[C@H]1CC=CC(=O)O1)OC(C)=O	–	–	–	–	–	–	–	–	–	–	4.7 (≈ 14.5 µM)	4.8 (≈ 14.8 µM)	3.3 (≈ 10.2 µM)	0.4 (≈ 1.23 µM)	4.1 (≈ 12.6 µM)	5.7 (≈ 17.6 µM)	2.9 (≈ 8.94 µM)	1.9 (≈ 5.86 µM)	1.8 (≈ 5.55 µM)	3.4 (≈ 10.5 µM)	Activity [12]: inactive; Activity [22]: inactive
CCCC[C@H](OC(C)=O)[C@@H](O)[C@H](O)[C@@H]1OC(=O)C=C[C@@H]1OC(C)=O	300 (≈ 871 µM)	7	4	inactive	300 (≈ 871 µM)	50 (≈ 145 µM)	75 (≈ 218 µM)	inactive	inactive	200 (≈ 581 µM)	6.2 (≈ 18 µM)	9.9 (≈ 28.7 µM)	8.8 (≈ 25.6 µM)	0.5 (≈ 1.45 µM)	6 (≈ 17.4 µM)	6.7 (≈ 19.5 µM)	5.9 (≈ 17.1 µM)	4.5 (≈ 13.1 µM)	4.5 (≈ 13.1 µM)	> 20	EC50 [23]: 5.1 µg/mL (≈ 14.8 µM)
CCCC[C@H](OC(C)=O)[C@@H](OC(C)=O)[C@H](OC(C)=O)[C@@H]1OC(=O)C=C[C@@H]1OC(C)=O	300 (≈ 700 µM)	5	4	inactive	200 (≈ 467 µM)	50 (≈ 117 µM)	100 (≈ 233 µM)	inactive	inactive	500 (≈ 1170 µM)	7.8 (≈ 18.2 µM)	7 (≈ 16.3 µM)	7.6 (≈ 17.7 µM)	0.4 (≈ 0.934 µM)	4.5 (≈ 10.5 µM)	8.4 (≈ 19.6 µM)	4.4 (≈ 10.3 µM)	2.6 (≈ 6.07 µM)	1.9 (≈ 4.43 µM)	6.3 (≈ 14.7 µM)	–
CCCC[C@H](OC(C)=O)[C@@H](OC(C)=O)[C@H](OC(C)=O)[C@H]1CC=CC(=O)O1 [BORONOLIDE]	–	–	–	–	–	–	–	–	–	–	8.7 (≈ 23.5 µM)	2.8 (≈ 7.56 µM)	3.9 (≈ 10.5 µM)	1 (≈ 2.7 µM)	3.3 (≈ 8.91 µM)	4.5 (≈ 12.1 µM)	4 (≈ 10.8 µM)	6.5 (≈ 17.5 µM)	3.2 (≈ 8.64 µM)	8.6 (≈ 23.2 µM)	Activity [12]: inactive; Activity [22]: inactive
CC(=O)O[C@H](/C=C\[C@H]1CC=CC(=O)O1)C[C@@H](OC(C)=O)[C@H](C)OC(C)=O [HYPTOLIDE]	> 500	5	–	inactive	> 500	100 (≈ 271 µM)	> 100	inactive	inactive	> 500	6.4 (≈ 17.4 µM)	2.4 (≈ 6.51 µM)	4.9 (≈ 13.3 µM)	1.6 (≈ 4.34 µM)	12.2 (≈ 33.1 µM)	9.6 (≈ 26.1 µM)	3.6 (≈ 9.77 µM)	3.7 (≈ 10 µM)	7.5 (≈ 20.4 µM)	4.5 (≈ 12.2 µM)	Activity [12]: inactive; Activity [22]: inactive
CCCC[C@@H](/C=C\[C@@H]1OC(=O)C=C[C@@H]1OC(C)=O)OC(C)=O [PECTINOLIDE A]	200 (≈ 644 µM)	10	8	inactive	200 (≈ 644 µM)	6.25 (≈ 20.1 µM)	12.5 (≈ 40.3 µM)	inactive	inactive	250 (≈ 806 µM)	3.6 (≈ 11.6 µM)	1 (≈ 3.22 µM)	0.9 (≈ 2.9 µM)	0.9 (≈ 2.9 µM)	0.7 (≈ 2.26 µM)	1.7 (≈ 5.48 µM)	1.8 (≈ 5.8 µM)	1.4 (≈ 4.51 µM)	0.7 (≈ 2.26 µM)	1.8 (≈ 5.8 µM)	EC50 [23]: 1 µg/mL (≈ 3.22 µM)
CCCC[C@H](O)/C=C\[C@@H]1OC(=O)C=C[C@@H]1OC(C)=O [PECTINOLIDE B]	300 (≈ 1120 µM)	6	4	inactive	300 (≈ 1120 µM)	25 (≈ 93.2 µM)	100 (≈ 373 µM)	inactive	inactive	300 (≈ 1120 µM)	1.6 (≈ 5.96 µM)	2.5 (≈ 9.32 µM)	3.8 (≈ 14.2 µM)	0.1 (≈ 0.373 µM)	2.2 (≈ 8.2 µM)	2.3 (≈ 8.57 µM)	1.4 (≈ 5.22 µM)	0.6 (≈ 2.24 µM)	0.9 (≈ 3.35 µM)	2 (≈ 7.45 µM)	EC50 [23]: 1.1 µg/mL (≈ 4.1 µM)
CCCC[C@@H](/C=C\[C@@H]1OC(=O)C=C[C@@H]1O)OC(C)=O [PECTINOLIDE C]	> 500	8	4	inactive	> 500	12.5 (≈ 46.6 µM)	100 (≈ 373 µM)	inactive	inactive	> 500	1.9 (≈ 7.08 µM)	2 (≈ 7.45 µM)	2.3 (≈ 8.57 µM)	2.2 (≈ 8.2 µM)	3.3 (≈ 12.3 µM)	1.8 (≈ 6.71 µM)	1.7 (≈ 6.34 µM)	0.8 (≈ 2.98 µM)	0.8 (≈ 2.98 µM)	3.2 (≈ 11.9 µM)	EC50 [23]: 1.6 µg/mL (≈ 5.96 µM)
CN[C@@H]1[C@H](O[C@H]2[C@H](O[C@H]3[C@H](O)[C@@H](O)[C@H](N=C(N)N)[C@@H](O)[C@@H]3N=C(N)N)O[C@@H](C)[C@]2(O)C=O)O[C@@H](CO)[C@H](O)[C@H]1O.CN[C@@H]1[C@H](O[C@H]2[C@H](O[C@H]3[C@H](O)[C@@H](O)[C@H](N=C(N)N)[C@@H](O)[C@@H]3N=C(N)N)O[C@@H](C)[C@]2(O)C=O)O[C@@H](CO)[C@H](O)[C@H]1O.O=S(=O)(O)O.O=S(=O)(O)O.O=S(=O)(O)O [STREPTOMYCIN SULFATE]	–	13	9	–	–	3.12	6.25	–	–	–	–	–	–	–	–	–	–	–	–	–	–
NYSTATIN	–	–	–	–	–	–	–	–	–	–	–	–	–	–	–	–	–	–	–	–	inhibition zone (IZ) [8]: 7 mm
